Laboratory results from ChEMBL document CHEMBL1152244, “Proteochemometrics analysis of substrate interactions with dengue virus NS3 proteases” (Bioorg Med Chem, 2008).
Non-standard residues stand in square brackets, D forms with d. Residues, ends and D or L forms follow the SMILES beside them. Tyr(3-NO2) = N[C@@H](Cc1ccc(O)c([N+](=O)[O-])c1)C(=O)O; 2Abz = Nc1ccccc1C(=O)O

How the values were obtained:
dengue virus type 4 = assay: Activity of dengue virus 4 recombinant NS3 protease expressed in Escherichia coli C41(DE3) by fluorogenic assay
Method in brief: (§1)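 NS2B(H)-NS3pro from inclusion bodies, Ni-chelate and gel filtration purified under 8 M urea, refolded by dialysis. Internally quenched Abz–RRRR-XXXX–nY–NH2 peptides, 1–100 µM (12 points), enzyme 150–200 nM, 50 mM Tris–HCl pH 9.0, 20% glycerol, 37 °C. Cleavage read as fluorescence, ex 320/em 420 nm. Initial rates fitted to give Km and kcat, averaged over ≥3 independent measurements.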

dengue virus type 1 = assay: Activity of dengue virus 1 recombinant NS3 protease expressed in Escherichia coli C41(DE3) by fluorogenic assay; method in brief: as §1
dengue virus type 2 = assay: Activity of dengue virus 2 recombinant NS3 protease expressed in Escherichia coli C41(DE3) by fluorogenic assay; method in brief: as §1
dengue virus type 3 = assay: Activity of dengue virus 3 recombinant NS3 protease expressed in Escherichia coli C41(DE3) by fluorogenic assay; method in brief: as §1

SMILES	Km (dengue virus type 4)	kcat (dengue virus type 4)	Km (dengue virus type 1)	kcat (dengue virus type 1)	Km (dengue virus type 2)	kcat (dengue virus type 2)	Km (dengue virus type 3)	kcat (dengue virus type 3)
C[C@H](NC(=O)c1ccccc1N)C(=O)NCC(=O)N1CCC[C@H]1C(=O)N[C@@H](CC(N)=O)C(=O)N[C@@H](Cc1ccc(O)c([N+](=O)[O-])c1)C(N)=O (H-[2Abz]AGPN[Tyr(3-NO2)]-NH2)	19.2 µM	0.0745 s⁻¹	12.6 µM	0.0257 s⁻¹	4.18 µM	0.00683 s⁻¹	10.8 µM	0.0103 s⁻¹
CC(C)C[C@H](NC(=O)[C@@H](NC(=O)CNC(=O)[C@H](C)NC(=O)c1ccccc1N)C(C)C)C(=O)N[C@@H](Cc1ccc(O)c([N+](=O)[O-])c1)C(N)=O (H-[2Abz]AGVL[Tyr(3-NO2)]-NH2)	10.8 µM	0.0553 s⁻¹	23.9 µM	0.06 s⁻¹	2.19 µM	0.00567 s⁻¹	10.6 µM	0.0105 s⁻¹
C[C@H](NC(=O)c1ccccc1N)C(=O)N1CCC[C@H]1C(=O)N[C@@H](CS)C(=O)N[C@@H](CC(N)=O)C(=O)N[C@@H](Cc1ccc(O)c([N+](=O)[O-])c1)C(N)=O (H-[2Abz]APCN[Tyr(3-NO2)]-NH2)	4.94 µM	0.0477 s⁻¹	11.4 µM	0.0397 s⁻¹	5.41 µM	0.004 s⁻¹	3.87 µM	0.0112 s⁻¹
C[C@@H](O)[C@H](NC(=O)[C@H](CO)NC(=O)[C@H](CC(=O)O)NC(=O)c1ccccc1N)C(=O)N[C@@H](CS)C(=O)N[C@@H](Cc1ccc(O)c([N+](=O)[O-])c1)C(N)=O (H-[2Abz]DSTC[Tyr(3-NO2)]-NH2)	23.1 µM	0.014 s⁻¹	15.2 µM	0.00767 s⁻¹	12.8 µM	0.00117 s⁻¹	11.1 µM	0.00333 s⁻¹
C[C@H](NC(=O)CNC(=O)c1ccccc1N)C(=O)N[C@H](C(=O)N[C@@H](Cc1cnc[nH]1)C(=O)N[C@@H](Cc1ccc(O)c([N+](=O)[O-])c1)C(N)=O)[C@@H](C)O (H-[2Abz]GATH[Tyr(3-NO2)]-NH2)	7.79 µM	0.0782 s⁻¹	17.4 µM	0.0825 s⁻¹	4.66 µM	0.0157 s⁻¹	18.9 µM	0.0237 s⁻¹
CC(C)C[C@H](NC(=O)[C@H](Cc1cnc[nH]1)NC(=O)c1ccccc1N)C(=O)N[C@H](C(=O)N[C@@H](Cc1cnc[nH]1)C(=O)N[C@@H](Cc1ccc(O)c([N+](=O)[O-])c1)C(N)=O)C(C)C (H-[2Abz]HLVH[Tyr(3-NO2)]-NH2)	16.3 µM	0.018 s⁻¹	8.83 µM	0.00617 s⁻¹	14.1 µM	0.00233 s⁻¹	–	–
CC(C)[C@H](NC(=O)[C@H](CC(=O)O)NC(=O)[C@H](CC(N)=O)NC(=O)c1ccccc1N)C(=O)N[C@@H](CC(=O)O)C(=O)N[C@@H](Cc1ccc(O)c([N+](=O)[O-])c1)C(N)=O (H-[2Abz]NDVD[Tyr(3-NO2)]-NH2)	85.9 µM	0.0253 s⁻¹	106 µM	0.006 s⁻¹	43.2 µM	0.00167 s⁻¹	–	–
C[C@H](NC(=O)CNC(=O)[C@H](C)NC(=O)[C@H](CO)NC(=O)c1ccccc1N)C(=O)N[C@@H](Cc1ccc(O)c([N+](=O)[O-])c1)C(N)=O (H-[2Abz]SAGA[Tyr(3-NO2)]-NH2)	10.5 µM	0.222 s⁻¹	23.3 µM	0.227 s⁻¹	3.06 µM	0.027 s⁻¹	–	–
CC(C)[C@H](NC(=O)CNC(=O)[C@H](CO)NC(=O)c1ccccc1N)C(=O)N[C@@H](CS)C(=O)N[C@@H](Cc1ccc(O)c([N+](=O)[O-])c1)C(N)=O (H-[2Abz]SGVC[Tyr(3-NO2)]-NH2)	7.06 µM	0.0757 s⁻¹	–	–	4.26 µM	0.0163 s⁻¹	19.7 µM	0.0292 s⁻¹
NC(=O)[C@H](Cc1ccc(O)c([N+](=O)[O-])c1)NC(=O)[C@H](CS)NC(=O)CNC(=O)[C@H](Cc1c[nH]c2ccccc12)NC(=O)[C@H](CO)NC(=O)c1ccccc1N (H-[2Abz]SWGC[Tyr(3-NO2)]-NH2)	4.79 µM	0.0398 s⁻¹	–	–	2.87 µM	0.0065 s⁻¹	–	–

More lines, now with the values ahead:

Km (dengue virus type 4)	kcat (dengue virus type 4)	Km (dengue virus type 1)	kcat (dengue virus type 1)	Km (dengue virus type 2)	kcat (dengue virus type 2)	Km (dengue virus type 3)	kcat (dengue virus type 3)	SMILES
8.22 µM	0.0852 s⁻¹	17.9 µM	0.0818 s⁻¹	2.46 µM	0.00917 s⁻¹	12.1 µM	0.012 s⁻¹	CSCC[C@H](NC(=O)CNC(=O)[C@H](C)NC(=O)[C@H](C)NC(=O)c1ccccc1N)C(=O)N[C@@H](Cc1ccc(O)c([N+](=O)[O-])c1)C(N)=O (H-[2Abz]AAGM[Tyr(3-NO2)]-NH2)
36.9 µM	0.113 s⁻¹	31.4 µM	0.0352 s⁻¹	18.3 µM	0.0125 s⁻¹	21.2 µM	0.0153 s⁻¹	CC(C)[C@H](NC(=O)[C@H](C)NC(=O)[C@H](C)NC(=O)c1ccccc1N)C(=O)N[C@@H](CC(=O)O)C(=O)N[C@@H](Cc1ccc(O)c([N+](=O)[O-])c1)C(N)=O (H-[2Abz]AAVD[Tyr(3-NO2)]-NH2)
4.21 µM	0.0305 s⁻¹	–	–	5.63 µM	0.00433 s⁻¹	–	–	C[C@H](NC(=O)c1ccccc1N)C(=O)N[C@@H](Cc1cnc[nH]1)C(=O)N[C@@H](CO)C(=O)N[C@@H](CS)C(=O)N[C@@H](Cc1ccc(O)c([N+](=O)[O-])c1)C(N)=O (H-[2Abz]AHSC[Tyr(3-NO2)]-NH2)
10.8 µM	0.0595 s⁻¹	22.3 µM	0.031 s⁻¹	7.02 µM	0.0015 s⁻¹	31.4 µM	0.0102 s⁻¹	C[C@H](NC(=O)c1ccccc1N)C(=O)N[C@@H](CC(N)=O)C(=O)NCC(=O)N[C@@H](Cc1cnc[nH]1)C(=O)N[C@@H](Cc1ccc(O)c([N+](=O)[O-])c1)C(N)=O (H-[2Abz]ANGH[Tyr(3-NO2)]-NH2)
89 µM	0.0103 s⁻¹	–	–	19.6 µM	0.000667 s⁻¹	–	–	C[C@H](NC(=O)c1ccccc1N)C(=O)N1CCC[C@H]1C(=O)NCC(=O)N[C@@H](CC(=O)O)C(=O)N[C@@H](Cc1ccc(O)c([N+](=O)[O-])c1)C(N)=O (H-[2Abz]APGD[Tyr(3-NO2)]-NH2)
9.05 µM	0.00783 s⁻¹	22.9 µM	0.0128 s⁻¹	7.02 µM	0.0015 s⁻¹	20.8 µM	0.00283 s⁻¹	NC(=O)[C@H](Cc1ccc(O)c([N+](=O)[O-])c1)NC(=O)[C@H](Cc1cnc[nH]1)NC(=O)[C@H](CS)NC(=O)CNC(=O)[C@H](CC(=O)O)NC(=O)c1ccccc1N (H-[2Abz]DGCH[Tyr(3-NO2)]-NH2)
11.5 µM	0.021 s⁻¹	31.9 µM	0.0202 s⁻¹	13.2 µM	0.003 s⁻¹	41.5 µM	0.007 s⁻¹	NC(=O)[C@H](Cc1ccc(O)c([N+](=O)[O-])c1)NC(=O)[C@H](CS)NC(=O)[C@@H]1CCCN1C(=O)[C@H](CC(=O)O)NC(=O)CNC(=O)c1ccccc1N (H-[2Abz]GDPC[Tyr(3-NO2)]-NH2)
12.2 µM	0.0585 s⁻¹	49.7 µM	0.0715 s⁻¹	12.9 µM	0.00717 s⁻¹	18.6 µM	0.0247 s⁻¹	C[C@@H](O)[C@H](NC(=O)CNC(=O)CNC(=O)c1ccccc1N)C(=O)N[C@@H](CC(=O)O)C(=O)N[C@@H](Cc1ccc(O)c([N+](=O)[O-])c1)C(N)=O (H-[2Abz]GGTD[Tyr(3-NO2)]-NH2)
8.15 µM	0.022 s⁻¹	16.9 µM	0.02 s⁻¹	5.15 µM	0.00283 s⁻¹	18.7 µM	0.00733 s⁻¹	NC(=O)[C@H](Cc1ccc(O)c([N+](=O)[O-])c1)NC(=O)[C@@H]1CCCN1C(=O)[C@@H]1CCCN1C(=O)CNC(=O)c1ccccc1N (H-[2Abz]GPP[Tyr(3-NO2)]-NH2)
10.7 µM	0.0855 s⁻¹	22.1 µM	0.0462 s⁻¹	3.05 µM	0.00483 s⁻¹	20.9 µM	0.0128 s⁻¹	C[C@@H](O)[C@H](NC(=O)CNC(=O)c1ccccc1N)C(=O)NCC(=O)N[C@@H](CC(N)=O)C(=O)N[C@@H](Cc1ccc(O)c([N+](=O)[O-])c1)C(N)=O (H-[2Abz]GTGN[Tyr(3-NO2)]-NH2)
11.8 µM	0.0735 s⁻¹	10.5 µM	0.0193 s⁻¹	6.5 µM	0.0055 s⁻¹	12.6 µM	0.00967 s⁻¹	CC(C)[C@H](NC(=O)[C@@H](NC(=O)CNC(=O)c1ccccc1N)[C@@H](C)O)C(=O)N[C@@H](CC(N)=O)C(=O)N[C@@H](Cc1ccc(O)c([N+](=O)[O-])c1)C(N)=O (H-[2Abz]GTVN[Tyr(3-NO2)]-NH2)
7.06 µM	0.0192 s⁻¹	9.1 µM	0.004 s⁻¹	4.34 µM	0.00133 s⁻¹	10.1 µM	0.00183 s⁻¹	NC(=O)C[C@H](NC(=O)CNC(=O)[C@H](Cc1cnc[nH]1)NC(=O)[C@H](Cc1cnc[nH]1)NC(=O)c1ccccc1N)C(=O)N[C@@H](Cc1ccc(O)c([N+](=O)[O-])c1)C(N)=O (H-[2Abz]HHGN[Tyr(3-NO2)]-NH2)
3.28 µM	0.0157 s⁻¹	–	–	8.81 µM	0.00233 s⁻¹	10 µM	0.00283 s⁻¹	NC(=O)C[C@H](NC(=O)[C@H](Cc1cnc[nH]1)NC(=O)c1ccccc1N)C(=O)N[C@@H](CS)C(=O)N[C@@H](CS)C(=O)N[C@@H](Cc1ccc(O)c([N+](=O)[O-])c1)C(N)=O (H-[2Abz]HNCC[Tyr(3-NO2)]-NH2)
9.76 µM	0.0108 s⁻¹	17.2 µM	0.0025 s⁻¹	14.9 µM	0.00117 s⁻¹	–	–	NC(=O)[C@H](Cc1ccc(O)c([N+](=O)[O-])c1)NC(=O)[C@H](CC(=O)O)NC(=O)[C@H](CO)NC(=O)[C@H](Cc1c[nH]c2ccccc12)NC(=O)[C@H](Cc1cnc[nH]1)NC(=O)c1ccccc1N (H-[2Abz]HWSD[Tyr(3-NO2)]-NH2)
